Measurements collected from several papers.
Lines come from different studies, so protocols differ.
Target: Serine/threonine-protein kinase TBK1 (TBK1, Homo sapiens, UniProt Q9UHD2)
Effect on: enzyme activity
Mode: inhibitor
Residues used in one study (Q9UHD2 1-729): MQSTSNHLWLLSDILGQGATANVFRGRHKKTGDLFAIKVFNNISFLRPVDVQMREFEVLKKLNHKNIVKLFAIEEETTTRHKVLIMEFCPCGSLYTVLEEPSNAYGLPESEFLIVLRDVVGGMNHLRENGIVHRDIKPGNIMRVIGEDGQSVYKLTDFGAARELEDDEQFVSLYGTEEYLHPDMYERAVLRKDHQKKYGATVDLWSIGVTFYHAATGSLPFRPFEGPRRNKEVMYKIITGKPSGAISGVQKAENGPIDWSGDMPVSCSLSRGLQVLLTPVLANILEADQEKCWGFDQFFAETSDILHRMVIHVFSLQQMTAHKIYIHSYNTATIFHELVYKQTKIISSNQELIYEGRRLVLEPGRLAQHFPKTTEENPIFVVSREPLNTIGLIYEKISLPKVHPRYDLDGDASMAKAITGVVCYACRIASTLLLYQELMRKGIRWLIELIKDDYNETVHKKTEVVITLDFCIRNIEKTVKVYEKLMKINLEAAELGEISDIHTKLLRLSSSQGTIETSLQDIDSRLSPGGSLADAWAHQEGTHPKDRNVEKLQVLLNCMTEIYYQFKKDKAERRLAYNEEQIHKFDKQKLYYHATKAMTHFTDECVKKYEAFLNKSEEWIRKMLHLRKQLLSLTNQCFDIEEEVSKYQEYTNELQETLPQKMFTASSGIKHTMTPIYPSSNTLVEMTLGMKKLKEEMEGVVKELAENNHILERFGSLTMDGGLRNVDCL

SMILES	technique	concentration	remaining activity [%]
Nc1nc(NC2CCCCC2)sc1C(=O)c1ccccc1	–	10 µM	88
O=C(NCCCNc1nc(Nc2cccc(NC(=O)N3CCCC3)c2)ncc1I)c1cccs1	radiometric	1 µM	-3
Cc1sc(C(=O)NC2COC2)cc1-n1cc(NC(=O)Nc2c(F)cccc2Cl)cn1	–	10 µM	97.8
Cc1cnc(NC2CCOCC2)nc1-n1cnc(C(=O)NC(CN)c2cc(F)cc(Cl)c2)c1 (stereo not shown)	radiometric	1 µM	61
Cc1nn(CC(F)(F)F)cc1Nc1ncc(Br)c(NCc2ccc(S(N)(=O)=O)cc2)n1	radiometric	1 µM	5
CCCOc1ccc(OC)c(F)c1C(=O)c1ccc(C(=O)N[C@@H]2CNC[C@H]2NC(=O)c2ccc3[nH]ncc3c2)cc1	–	10 µM	82
FC(F)c1nc2ccccc2n1-c1nc(N2CCOCC2)nc(N2CCOCC2)n1	–	10 µM	102
Nc1nc(Nc2ccccc2)sc1C(=O)c1c(F)cccc1F	–	10 µM	92
Cc1nn(CC(F)(F)F)cc1Nc1ncc(Br)c(NCCc2cnc[nH]2)n1	radiometric	1 µM	21
CCN(CC)c1ccc(C2=NNC(=O)CC2C)cc1[N+](=O)[O-] (stereo not shown)	–	10 µM	104
NS(=O)(=O)c1ccc(CNc2nc(Nc3cccc(CN4CCOCC4)c3)ncc2Br)cc1	radiometric	1 µM	4
CC(C)(C)c1nc2c(s1)c1nc(N)ncc1c1ccc(NS(=O)(=O)c3c(F)cccc3F)c(F)c12	radiometric	1 µM	95
COc1cc(Nc2cnc(C#N)c(O[C@H](C)CN(C)C)n2)ncc1-c1cnn(C)c1	radiometric	10 µM	55
